Experimental data reported in ChEMBL document CHEMBL1133254, “One-pot synthesis and biological evaluation of aspergillamides and analogues” (Bioorg Med Chem Lett, 2000).
pIC50: −log10 of the molar value. Values after ≈ are worked out from the molar mass of the structure shown. Active and inactive are the calls of the source. The rule behind the calls is not given here.

Key:
[1] = system: MCF7; assay: Compound was tested for cytotoxicity against MCF-7 cell line; Active; type: functional, cell-based; details: Homo sapiens
[2] = system: MCF7; assay: Inhibitory concentration against MCF-7 cell line; type: functional, cell-based; details: Homo sapiens
Outline: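 MCF-7 cells maintained in RPMI-1640 with 5% FCS at 37 °C under 5% CO2. Test material came from dilution plates prepared from the one-pot Ugi synthesis plates. Each sample was screened at five concentrations, and an approximate IC50 was estimated from the results.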

[3] = system: Candida albicans; assay: Compound ( at <100 uM) was tested for growth inhibition against Candida albicans; type: functional
[4] = system: Staphylococcus aureus; assay: Compound ( at <100 uM) was tested for growth inhibition against Staphylococcus aureus; type: functional
[5] = system: Bacillus subtilis; assay: Compound ( at <100 uM) was tested for growth inhibition against Bacillus subtilis; type: functional
[6] = system: HCT-116; assay: Cytotoxicity against HCT 116 cell line; type: functional, cell-based; details: Homo sapiens

## CC(=O)NCC(=O)N(CCc1c[nH]c2ccccc12)CC(=O)N/C=C\c1c[nH]c2cc(OCc3ccccc3)ncc12
[1]
  Cytotoxicity: Active

## CC(=O)NCC(=O)N(CCc1c[nH]c2ccccc12)CC(=O)N/C=C\c1c[nH]c2ccccc12
[2]
  pIC50: 5.39

## CC(=O)N[C@H](CC(C)C)C(=O)N(C)C(Cc1ccccc1)C(=O)N/C=C\c1c[nH]c2cc(OCc3ccccc3)ncc12 (stereo partly specified)
[3]
  Inhibition: 100%

## CC(=O)NCC(=O)N1C(C(=O)N/C=C\c2c[nH]c3cc(OCc4ccccc4)ncc23)CSC1(C)C (stereo unspecified)
[1]
  Cytotoxicity: Active

## CC(=O)N[C@H](CC(C)C)C(=O)N1C(C(=O)N/C=C\c2c[nH]c3ccccc23)CSC1(C)C (stereo partly specified)
[4]
  Inhibition: 100%
[5]
  Inhibition: 100%

## CCC(C)CC(C(=O)N/C=C\c1c[nH]c2ccccc12)N(C)Cc1ccc(O)cc1 (stereo unspecified) [ARAGILAMIDE]
[6]
  IC50: 16 µg/mL (≈ 39.5 µM)

## CC(=O)N1CCCC1C(=O)N(C)C(Cc1ccccc1)C(=O)N/C=C\c1c[nH]c2cc(OCc3ccccc3)ncc12 (stereo unspecified)
[2]
  pIC50: 5.72
[1]
  Cytotoxicity: Active

## CC(=O)N1CCC[C@H]1C(=O)N(C1CCCCC1)C1(C(=O)N/C=C\c2c[nH]c3ccccc23)CCCCC1
[2]
  pIC50: 6.40

## CC(=O)N[C@H](CC(C)C)C(=O)N(CCCCCO)C1(C(=O)N/C=C\c2c[nH]c3cc(OCc4ccccc4)ncc23)CCN(Cc2ccccc2)CC1
[1]
  Cytotoxicity: Active

## CC(=O)N[C@H](CC(C)C)C(=O)N(CCc1c[nH]c2ccccc12)CC(=O)N/C=C\c1c[nH]c2ccccc12
[2]
  pIC50: 4.30

## CC(=O)N[C@H](CC(C)C)C(=O)N1C(C(=O)N/C=C\c2c[nH]c3cc(OCc4ccccc4)ncc23)CSC1(C)C (stereo partly specified)
[4]
  Inhibition: 100%
[1]
  Cytotoxicity: Active
[5]
  Inhibition: 100%

## CC(=O)N[C@H](CC(C)C)C(=O)N(CCc1c[nH]c2ccccc12)CC(=O)N/C=C\c1c[nH]c2cc(OCc3ccccc3)ncc12
[4]
  Inhibition: 100%
[5]
  Inhibition: 100%

## CC(=O)NCC(=O)N(CCCCCO)C1(C(=O)N/C=C\c2c[nH]c3ccccc23)CCN(Cc2ccccc2)CC1
[3]
  Inhibition: 100%

## CC(=O)N1CCC[C@@H]1C(=O)N(CCc1c[nH]c2ccccc12)CC(=O)N/C=C\c1c[nH]c2cc(OCc3ccccc3)ncc12
[4]
  Inhibition: 100%
[5]
  Inhibition: 100%

## CC(=O)NC(C(=O)N(C)C(C(=O)N/C=C\c1c(CC=C(C)C)[nH]c2ccccc12)C(C)C)C(C)C (stereo unspecified)
[6]
  IC50: 16 µg/mL (≈ 33.3 µM)

## O=C(/C=C/c1c[nH]c2ccccc12)N/C=C/c1c[nH]c2ccccc12 [CHONDRIAMIDE A]
[6]
  IC50: 16 µg/mL (≈ 48.9 µM)

## CC(=O)NC(CC(C)C)C(=O)N(C)C(Cc1ccccc1)C(=O)N/C=C\c1c[nH]c2ccccc12 (stereo unspecified)
[6]
  IC50: 16 µg/mL (≈ 33.7 µM)

## CC(=O)NCC(=O)N1C(C(=O)N/C=C\c2c[nH]c3ccccc23)CSC1(C)C (stereo unspecified)
[3]
  Inhibition: 100%

## CC(=O)N[C@H](CC(C)C)C(=O)N(C)C(Cc1ccccc1)C(=O)N/C=C\c1c[nH]c2ccccc12 (stereo partly specified)
[2]
  pIC50: 6.52

## CC(=O)NCC(=O)N(CCCCCO)C1(C(=O)N/C=C\c2c[nH]c3cc(OCc4ccccc4)ncc23)CCN(Cc2ccccc2)CC1
[1]
  Cytotoxicity: Active
